Data as given in ChEMBL document CHEMBL1126806, “Iron (III)-chelating resins. 3. Synthesis, iron (III)-chelating properties, and in vitro antibacterial activity of compounds containing 3-hydroxy-2-methyl-4(1H)-pyridinone ligands” (1993).
Converted amounts (≈) assume the structure as drawn.

Experiments:
[1] = test system: Listeria innocua; assay: Tested for growth inhibition against Listeria inocua; assay type: functional; design: concentration or dose not given beside the values
Method in brief: (§1)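 Broth growth assay in BHI medium; log-phase culture (24 h plate, 1 h then 2 h at 37 °C with shaking) added to tubes with derivative at 20 mM final, 37 °C for 7 h. Starting CFU/mL 2×10^5 (E. coli) or 5×10^5 (L. inocua). Standard plate counts; % inhibition = (ΔCFU 0–7 h control − ΔCFU 0–7 h test)/ΔCFU 0–7 h control.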

[2] = test system: Listeria innocua; assay: Tested for minimum inhibitory concentration against Listeria inocua; assay type: functional
[3] = test system: Escherichia coli; assay: Tested for growth inhibition against Escherichia coli; assay type: functional; design: concentration or dose not given beside the values; method in brief: as §1
[4] = molecular target: Lactotransferrin (Bos taurus) (UniProt P24627); assay: Tested for iron mobilization from lactoferrin at physiological pH after 24 hours
Sequence of Lactotransferrin (Bos taurus) (P24627 whole entry): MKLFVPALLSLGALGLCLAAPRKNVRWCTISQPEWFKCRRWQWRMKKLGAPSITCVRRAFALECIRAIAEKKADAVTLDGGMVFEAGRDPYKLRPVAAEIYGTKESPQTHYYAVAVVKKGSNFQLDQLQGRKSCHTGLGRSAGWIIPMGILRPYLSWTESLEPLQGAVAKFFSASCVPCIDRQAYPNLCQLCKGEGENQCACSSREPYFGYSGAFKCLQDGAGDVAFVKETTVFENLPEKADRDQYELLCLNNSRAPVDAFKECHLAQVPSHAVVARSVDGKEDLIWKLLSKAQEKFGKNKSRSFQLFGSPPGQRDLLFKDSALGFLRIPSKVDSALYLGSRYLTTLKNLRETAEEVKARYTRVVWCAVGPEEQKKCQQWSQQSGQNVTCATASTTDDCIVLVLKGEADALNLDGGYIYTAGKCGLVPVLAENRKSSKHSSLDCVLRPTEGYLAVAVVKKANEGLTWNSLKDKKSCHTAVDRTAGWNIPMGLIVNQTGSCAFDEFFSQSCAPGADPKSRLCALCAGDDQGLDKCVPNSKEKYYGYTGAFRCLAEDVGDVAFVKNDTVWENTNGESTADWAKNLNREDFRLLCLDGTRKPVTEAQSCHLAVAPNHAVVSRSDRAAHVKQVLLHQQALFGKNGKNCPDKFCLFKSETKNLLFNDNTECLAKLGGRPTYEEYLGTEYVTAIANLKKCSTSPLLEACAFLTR
Method in brief: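 Lactoferrin fully iron(III)-saturated with FeCl3 in 0.1 M sodium bicarbonate overnight at room temperature (0.78 mM iron); 1.0 mL dialysed against 4 mL chelator (2 mM in 4× PBS) for 24 h at room temperature. Dialysate absorbance at 456 nm, converted by chelator–iron(III) calibration curves; protected derivatives measured after adding an unprotected chelator to the dialysate.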

[5] = test system: Escherichia coli; assay: Tested for minimum inhibitory concentration against Escherichia coli; assay type: functional
Method in brief: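 Agar dilution on BHI agar with 2-fold dilutions; spots of 10^4–10^5 CFU applied by multipoint inoculator, 18 h at 37 °C, growth judged visually.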

SMILES | MIC [2] | Iron mobilized [4] | MIC [5] | Growth inhibition [1] | Growth inhibition [3]
CCC(=O)NCCn1ccc(=O)c(O)c1C | 25 mM (≈ 5610 µg/mL) | 61% | 5 mM (≈ 1120 µg/mL) | 86% | 100%
Cc1c(O)c(=O)ccn1CCN | 25 mM (≈ 4200 µg/mL) | 60% | 5 mM (≈ 841 µg/mL) | 93% | 100%
CCn1ccc(=O)c(OCc2ccccc2)c1C | 50 mM (≈ 12200 µg/mL) | 2% | 50 mM (≈ 12200 µg/mL) | 72% | 53%
Cc1c(OCc2ccccc2)c(=O)ccn1CCN | 50 mM (≈ 12900 µg/mL) | 4% | 50 mM (≈ 12900 µg/mL) | 34% | 0%

More lines, in order of falling MIC [2], values ahead:

MIC [2] | Iron mobilized [4] | MIC [5] | SMILES | Growth inhibition [1] | Growth inhibition [3]
25 mM (≈ 3830 µg/mL) | 71% | 5 mM (≈ 766 µg/mL) | CCn1ccc(=O)c(O)c1C | 89% | 100%
25 mM (≈ 5910 µg/mL) | 63% | 5 mM (≈ 1180 µg/mL) | C=C(C)C(=O)NCCn1ccc(=O)c(O)c1C | 90% | 100%
25 mM (≈ 5560 µg/mL) | 62% | 5 mM (≈ 1110 µg/mL) | C=CC(=O)NCCn1ccc(=O)c(O)c1C | 87% | 100%
